{"source": "paper PMC2898448", "about": "(The Journal of Biological Chemistry, 2010)", "molecules": {"B1": {"name": "Mig: DPP4 substrate (protein, UniProt Q07325 23-125, looked up)", "C-X-C motif chemokine 9": "TPVVRKGRCSCISTNQGTIHLQSLKDLKQFAPSPSCEKIEIIATLKNGVQTCLNPDSADVKELIKKWEKQVSQKKKQKNGKKHQKKKVLKVRKSQRSRQKKTT"}, "B2": {"name": "monocyte-derived chemokine: DPP4 substrate (protein, UniProt O00626 25-93, looked up)", "C-C motif chemokine 22": "GPYGANMEDSVCCRDYVRYRLPLRVVKHFYWTSDSCPRPGVVLLTFRDKEICADPRVPWVKMILNKLSQ"}, "B3": {"name": "interferon-inducible T cell α: DPP4 substrate (protein, UniProt O14625 22-94, looked up)", "C-X-C motif chemokine 11": "FPMFKRGRCLCIGPGVKAVKVADIEKASIMYPSNNCDKIEVIITLKENKGQRCLNPKSKQARLIIKKVERKNF"}}, "key": {"[1]": {"conditions": "cited from earlier work; for side effects (in words): ref [18], [19]; for duration of action (in words): reference not given"}, "[2]": {"system": "apPEP (WT Aeromonus punctata PEP)", "test": "apPEP enzyme kinetics with chromogenic/fluorescent substrate Z-Gly-Pro-pNA", "format": "biochemical", "how_it_was_run": "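Free pNA was read […] to give initial velocities. Km came from a Lineweaver-Burk plot over 31–500 μM substrate. kcat/Km was taken as Vo/SoEo at two or more substrate concentrations.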"}, "[3]": {"system": "DPP4", "conditions": "ref [64]; cited from earlier work"}, "[4]": {"system": "PEP", "conditions": "ref [9]; cited from earlier work"}, "[5]": {"system": "apPEP (WT and D622N crystals)", "test": "Crystal soaking with zPP", "format": "binding, Aeromonus punctata", "how_it_was_run": "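Native full-length WT or D622N apPEP (E. coli-expressed, Ni-affinity purified, thrombin-cleaved, SEC) crystallized at 14 °C with 20 mM MES pH 6.5 and PEG. Crystals were cryoequilibrated 1–2 days at 4 °C, soaked overnight at 4 °C, then glutaraldehyde vapour cross-linked for 4 h at 4 °C. Data were collected at 100 K; structures solved by molecular replacement, with inhibitor placed from difference maps.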"}}, "note": "“Also recorded” adds a separate entry of the source. No end group written: not given here. *: point of attachment. pNA = O=[N+]([O-])c1ccc(N*)cc1; Cbz = O=C(OCc1ccccc1)*", "data": [{"molecule": "N#C[C@@H]1CCCN1C(=O)CNC12CC3CC(CC(O)(C3)C1)C2", "note": "[Galvus]", "values": [{"measurement": "side effects (in words)", "setting": "[1]", "result": "no significant negative side effects"}, {"measurement": "duration of action (in words)", "setting": "[1]", "result": "act transiently"}]}, {"molecule": "N[C@@H](CC(=O)N1CCn2c(nnc2C(F)(F)F)C1)Cc1cc(F)c(F)cc1F", "note": "[Januvia]", "values": [{"measurement": "side effects (in words)", "setting": "[1]", "result": "no significant negative side effects"}, {"measurement": "duration of action (in words)", "setting": "[1]", "result": "act transiently"}]}, {"molecule": "Cbz-Gly-Pro-pNA", "values": [{"measurement": "kcat", "setting": "[2]; 20 mM Tris-HCl (pH 8), 100 mM NaCl, 34 °C", "result": 505, "unit": "s⁻¹"}, {"measurement": "kcat/Km", "setting": "[2]; from initial rates, kcat/Km = Vo/SoEo, substrate 16–62 μM, pH 8, 34 °C", "result": 623000, "unit": "M⁻¹ s⁻¹"}]}, {"molecule": "IP10: DPP4 substrate", "values": [{"measurement": "cleavage efficiency by DPP4 relative to GLP1 (in words)", "setting": "[3]", "result": "even higher efficiency than GLP1"}]}, {"molecule": "angiotensin I-II", "values": [{"measurement": "cleavage by PEP (in words)", "setting": "[4]", "result": "Cleavage"}]}, {"molecule": "benzyloxy-carbonyl-prolyl-prolinal [zPP]", "values": [{"measurement": "contact with catalytic Ser538 (in words)", "setting": "[5]; D622N-zPP structure", "result": "makes van der Waals contact with the aldehyde group of the inhibitor"}, {"measurement": "conformational change induced by inhibitor (in words)", "setting": "[5]; preformed native crystals soaked with 10 mM zPP overnight at 4 °C", "result": "inducing a conformational change from opened (red) to closed (blue) states; also recorded: induces large scale interdomain closure"}]}, {"molecule": "bradykinin: cleaved by PEP (RPPGFSPFR; Bradykinin; UniProt P01042 381-389, looked up)", "values": [{"measurement": "cleavage by PEP (in words)", "setting": "[4]", "result": "Cleavage"}]}, {"molecule": "gastrin-releasing peptide 3–27: DPP4 substrate (LPAGGGTVLTKMYPRGNHWAVGHLM; ends and bridges not checked; UniProt P07492 26-50, looked up, fragment)", "values": [{"measurement": "cleavage efficiency by DPP4 relative to GLP1 (in words)", "setting": "[3]", "result": "even higher efficiency than GLP1"}]}, {"molecule": "neuropeptide Y: involved in neurogenic inflammation and blood pressure regulation", "values": [{"measurement": "cleavage efficiency by DPP4 relative to GLP1 (in words)", "setting": "[3]", "result": "even higher efficiency than GLP1"}]}, {"molecule": "stromal cell-derived factor 1α", "values": [{"measurement": "cleavage efficiency by DPP4 relative to GLP1 (in words)", "setting": "[3]", "result": "even higher efficiency than GLP1"}]}, {"molecule": "B1", "values": [{"measurement": "cleavage efficiency by DPP4 relative to GLP1 (in words)", "setting": "[3]", "result": "even higher efficiency than GLP1"}]}, {"molecule": "B2", "values": [{"measurement": "cleavage efficiency by DPP4 relative to GLP1 (in words)", "setting": "[3]", "result": "even higher efficiency than GLP1"}]}, {"molecule": "B3", "values": [{"measurement": "cleavage efficiency by DPP4 relative to GLP1 (in words)", "setting": "[3]", "result": "even higher efficiency than GLP1"}]}]}
